One molecule from ChEMBL document CHEMBL4308915, “Synthesis of novel pyrazoline derivatives and the evaluation of death mechanisms involved in their antileukemic activity” (Bioorg Med Chem, 2019) can be followed below.

Broadly, the pIC50 is −log10 of the IC50, conventionally taken in molar units.

pIC50: −log10 of the molar value. The source made the active and inactive calls. No cut-off for these calls is given here.

Experiment [1] has as its system PBMC. Nature of the experiment: Cytotoxicity against human PBMC assessed as reduction in cell viability after 72 hrs by MTT assay. The experiment is classed as cell-based. On the technique in general: Tetrazolium assays rely on reduction of a dye to a coloured formazan, in cell work by metabolically active cells.
For experiment [2], the system named is Jurkat. Nature of the experiment: Induction of apoptosis in human Jurkat cells assessed as decrease in Bcl2 expression at 30.08 uM after 12 hrs by flow cytometric analysis relative to control. On the set-up: scale not given: the % may be the effect or the level left. For orientation: A flow cytometer gives signals particle by particle.
Experiment [3] relates to K562. Briefly: Induction of apoptosis in human K562 cells assessed as decrease in survivin level at 32 uM after 12 hrs by flow cytometric analysis relative to control. The experiment is classed as functional.
Experiment [4] concerns K562. Nature of the experiment: Cytotoxicity against human K562 cells assessed as reduction in cell viability after 24 hrs by MTT assay. The experiment is classed as functional, cell-based. To be noted: K562, 24 h. The method, boiled down: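 MTT viability after 24 h exposure. Cells seeded at 5x10^4 per well and tested at 1-100 µM. Optical density of untreated cells set as 100% viable. IC50 derived by curve fitting. PBMC from healthy non-smoking volunteers, isolated by Ficoll-Hypaque.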

For experiment [5], the system named is K562. Briefly: Induction of apoptosis in human K562 cells assessed as increase in FasR expression at 32 uM after 12 hrs by flow cytometric analysis relative to control. The experiment is classed as functional.
Experiment [6] in a line: (§1) Cytotoxicity against acute leukemia patient-derived bone marrow cells assessed as reduction in cell viability after 24 hrs. The experiment is classed as functional, cell-based. The settings on record: Homo sapiens. The method, boiled down:
(§2)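 Mononuclear cells from acute leukemia patient samples (peripheral blood or bone marrow, taken before first treatment at diagnosis or relapse) isolated by Ficoll-Hypaque.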

Experiment [7] is filed under the species Homo sapiens. The experiment is described as §1. The experiment is classed as functional, cell-based. The method, boiled down:
as §2

Experiment [8] concerns Jurkat. Nature of the experiment: Induction of apoptosis in human Jurkat cells at 30.08 uM after 12 hrs by Annexin-V FITC staining-based flow cytometry relative to control. Format: functional.
Experiment [9] deals with K562. Briefly: Induction of apoptosis in human K562 cells at 32 uM after 12 hrs by Annexin-V FITC staining-based flow cytometry relative to control. The experiment is classed as functional.
Experiment [10] deals with K562. Briefly: Induction of apoptosis in human K562 cells assessed as increase in chromatin condensation at 32 uM by acridine orange/ethidium bromide staining-based fluorescence microscopic analysis. The experiment is classed as functional, cell-based.
The test system of experiment [11] is K562. Briefly: Induction of apoptosis in human K562 cells assessed as increase in membrane blebbing at 32 uM by acridine orange/ethidium bromide staining-based fluorescence microscopic analysis. Format: functional, cell-based.
Experiment [12] concerns Jurkat. Briefly: Induction of apoptosis in human Jurkat cells assessed as increase in loss of membrane integrity at 30.08 uM by acridine orange/ethidium bromide staining-based fluorescence microscopic analysis. The experiment is classed as functional, cell-based.
The subject of experiment [13] is PBMC. Briefly: Cytotoxicity against human PBMC assessed as reduction in cell viability after 48 hrs by MTT assay. The experiment is classed as cell-based.
Experiment [14] can be described thus: Selectivity index, ratio of IC50 for human PBMC to IC50 for human Daudi cells after 24 hrs. The method, boiled down:
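MTT viability after 24 h exposure to 1-100µM; untreated control OD taken as 100%. IC50 by curve fitting in each line and in PBMC from six healthy donors (Ficoll-Hypaque). SI = IC50 PBMC / IC50 tumor line; SI ≥5 high, 2–5 moderate, <2 low.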

Experiment [15] concerns K562. Nature of the experiment: Cytotoxicity against human K562 cells assessed as reduction in cell viability after 48 hrs by MTT assay. Format: functional, cell-based. To be noted: K562, 48 h.

Regarding `COc1cc(C2=NN(C(C)=O)C(c3ccc(Br)cc3)C2)cc(OC)c1OC` (stereo not given), the pIC50 in experiment [1] was 3.93; in [4], 4.49; in experiment [6], 4.01 to 4.51; in [13] it was 3.54; in experiment [15], 4.79. The Activity in experiment [2] was 12.9%; in experiment [3], 21.2%; in experiment [5], 21.3%; in experiment [7] it was “Dose-dependent effect”; in experiment [8], 24.6%; in [9] it was 25%. Moreover, the result in experiment [10], in experiment [11] and in experiment [12] was Active. In addition, the “Ratio IC50” value in experiment [14] turned out to be 6.8.
